A selection: hits, their analogues and other compounds. The true share with any hit is near 6.4%.
CHOP inh: blocks CHOP induction under ER stress; CHO-K1 CHOP-promoter luciferase, tunicamycin-induced, 15-18 h; actives 3.8% (n = 220,000); inhibition, % at 10 µM;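 active means compounds that reduced the stress-induced luciferase reporter signal by more than about 70% of percent inhibition, limit read from the data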
TbMetRS inhib: Trypanosoma brucei MetRS inhibition | actives 0.4% (n = 360,000) | inhibition, % at 11.9 µM | purified T. brucei MetRS, ATP depletion, Kinase-Glo luminescence;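 active means inhibition above a per-plate cutoff of the control wells' mean inhibition plus 3 SD, cut at about 5.5% in these data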
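Test system – parasite MetRS enzyme · Reagent – substrates ATP, L-methionine and bulk Escherichia coli tRNA · Doses – 11.9 µM compound single dose, 0.9% DMSO · Times – 15 min enzyme-compound preincubation, 2 h reaction, 10 min detection, 25 °C · Signal – Kinase-Glo luminescence, ATP depletion format · Controls – DMSO-only wells as low control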
MPTP inh: permeability transition pore inhibition. actives 1.4% (n = 360,000). isolated mouse mitochondria, Ca2+ swelling absorbance, 30 min. inhibition, % at 10 µM;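 active means inhibition of 50% or more, scaled per plate between neutral and stimulator controls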
NR3A LBD binder: modulates the human NR3A ligand-binding domain; NR3A LBD differential scanning fluorimetry, Tm shift; 0% = protein alone, 100% = glycine-bound protein; Tm shift relative to glycine control, % at 25 µM; actives 2.5% (n = 340,000); AID 1259313;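 active means melting temperature shift of at least 10% of the positive control shift, at one fixed dose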
EBV gp42 block: blocks Epstein-Barr virus glycoprotein 42 binding; Q1HVG2; Fluorescence polarization binding assay, mP read-out; inhibition, % (tested at 21.74 µM); actives 0.42% (n = 220,000); AID 1085; in the data active means inhibition above about 50%
Target sequence (Q1HVG2 whole entry, looked up): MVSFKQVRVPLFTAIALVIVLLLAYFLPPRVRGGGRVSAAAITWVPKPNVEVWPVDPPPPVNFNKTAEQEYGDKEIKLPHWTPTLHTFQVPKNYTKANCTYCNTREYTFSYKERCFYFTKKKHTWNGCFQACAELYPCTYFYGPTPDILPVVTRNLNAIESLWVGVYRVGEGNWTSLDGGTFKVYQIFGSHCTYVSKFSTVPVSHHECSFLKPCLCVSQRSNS
WT yeast gro inh: growth inhibition of WT yeast, mitochondrial fusion screen. mitochondrial fusion phenotypic screen, WT strain. inhibition, % at 10 µM. actives 2.1% (n = 190,000). AID 1362; in the data active means inhibition above about 58%; tested in S. cerevisiae
Large screens that a line does not name were inactive.

C(=N\Nc1nnnn1-c1ccccc1)/c1ccncc1	none
Cc1nc(C(=O)NCc2ccccc2)sc1C1(C)CC(c2cccc([N+](=O)[O-])c2)=NO1 (stereo not drawn)	none (no result: WT yeast gro inh)
COc1ccc(N=C2SCC(=O)N2CCc2ccc(OC)c(OC)c2)cc1	none (no result: WT yeast gro inh)
O=C(CSc1ccc(Cl)cc1)Nc1ccc(-c2nc3ccccc3[nH]2)cc1	NR3A LBD binder 37
Cn1nc(C(C)(C)C)c([N+](=O)[O-])c1C(=O)NC(C)(C)C	none
Cc1ccc2nc(NC(=O)C3CCN(S(=O)(=O)c4cccc5nsnc45)CC3)sc2c1	none
O=[N+]([O-])c1ccc(Cl)c(S(=O)(=O)Nc2cccc(-c3ccc(N4CCCC4)nn3)c2)c1	NR3A LBD binder 16 (no result: CHOP inh, EBV gp42 block, WT yeast gro inh)
Oc1ccccc1CN(Cc1ccco1)CC(O)COCc1ccc(Cl)cc1 (stereo not drawn)	CHOP inh 84, WT yeast gro inh 68
CCN(CC)C(=O)c1cccc(C)c1	none (no result: CHOP inh, EBV gp42 block, WT yeast gro inh)
Cc1ccc(C)c(Cn2nnc3c(=O)[nH]c(C4CCN(S(=O)(=O)c5ccc(S(=O)(=O)N(C)C)cc5)CC4)nc32)c1	none (no result: CHOP inh, EBV gp42 block, WT yeast gro inh)
COC1CCN(C(=O)c2cc(COc3ccc(-n4cncn4)cc3)on2)CC1	none (no result: CHOP inh, EBV gp42 block, WT yeast gro inh)
COc1cc(OC)cc(-c2cc3nc(C)c(CCC(=O)NCc4ccccc4)c(C)n3n2)c1	CHOP inh 83.7 (no result: WT yeast gro inh)
CCOc1cc(/C=N/O)cc(Br)c1OCc1ccc(Cl)cc1	NR3A LBD binder 13
Cc1cc(C)c(S(=O)(=O)c2ccc(F)cc2C)c(Cl)n1	none (no result: CHOP inh, EBV gp42 block, WT yeast gro inh)
CCOC(=O)Cn1c(-c2cccnc2)nc(-c2ccccc2)c1-c1ccccc1	none (no result: CHOP inh, EBV gp42 block, WT yeast gro inh)
N/C(Cc1ccc(Cl)cc1)=N\OC(=O)c1ccc2ccccc2c1	none
COCCn1c(SCC(=O)N2CCCC(C)C2)nnc1-c1ccco1 (stereo not drawn)	none (no result: CHOP inh, EBV gp42 block, WT yeast gro inh)
CC1=NN(c2ccccc2)C(=O)/C1=C/c1ccc[nH]1	NR3A LBD binder 17
C=CCn1c(N)c(C(=O)Nc2ccccc2)c2nc3ccccc3nc21	NR3A LBD binder 13
Cc1ccc(SCCNC(=S)Nc2cc(C)ccc2C)cc1	WT yeast gro inh 75
C=CCc1ccc(OCC(O)COc2ccc(CC=C)cc2OC)c(OC)c1	none
Cc1cc(C)n(Cc2ccc(NC(=O)c3ccc(COc4ccccc4Br)cc3)cc2)n1	NR3A LBD binder 10
N#CC1=C(Nc2ccccc2Cl)SC(c2ccncc2)NC1=O (stereo not drawn)	none (no result: CHOP inh, NR3A LBD binder, EBV gp42 block, WT yeast gro inh)
O=C(Nc1ccc(N2CCCCC2)cc1)c1ccc([N+](=O)[O-])o1	none (no result: CHOP inh, EBV gp42 block, WT yeast gro inh)
Cn1c(C(=O)NCc2ccco2)cc2c(=O)[nH]c3ccccc3c21	NR3A LBD binder 23.9
COc1ccc(S(=O)(=O)Nc2c(C)n(C)n(-c3ccccc3)c2=O)cc1C(=O)O	none (no result: CHOP inh, EBV gp42 block, WT yeast gro inh)
CC1=NN(c2ccccc2)C(=O)/C1=C/c1ccc(-c2ccc(C)c(C(=O)O)c2)o1	NR3A LBD binder 10 (no result: CHOP inh, TbMetRS inhib, MPTP inh, EBV gp42 block, WT yeast gro inh)
COc1ccc(C(C)=O)cc1CON=C1CSCc2ccccc21	none (no result: CHOP inh, NR3A LBD binder, EBV gp42 block, WT yeast gro inh)
Cc1c(Nc2cc(Cl)c3nonc3c2[N+](=O)[O-])c(=O)n(-c2ccccc2)n1C	CHOP inh 108
Cn1c(-c2ccsc2)c(-c2cccs2)c2cc(-c3ccc4cc[nH]c4c3)ccc21	NR3A LBD binder 10.5 (no result: CHOP inh, EBV gp42 block, WT yeast gro inh)
CCc1ccccc1S(=O)(=O)Cc1ccc(C(=O)NCc2ccc3c(c2)OCO3)o1	CHOP inh 87
CNc1nc(N)c(C(=O)C(C)(C)C)s1	none
O=C(NN=C(c1ccccc1)c1ccccn1)c1ccccc1	none (no result: CHOP inh, EBV gp42 block, WT yeast gro inh)
CS(=O)(=O)Nc1nc2n(n1)C(c1ccccc1)C=C(c1ccc(Br)cc1)N2 (stereo not drawn)	EBV gp42 block 58
O=c1c2cc(-c3ccccc3)sc2ncn1-n1cccc1	none (no result: WT yeast gro inh)
Oc1ccc(Br)cc1/C=N/n1c(COc2ccccc2)n[nH]c1=S	NR3A LBD binder 10 (no result: CHOP inh, EBV gp42 block, WT yeast gro inh)
CC1(C(=O)Nc2ccccc2)CCN1C(=O)C1(c2ccc(Cl)cc2)CC1 (stereo not drawn)	none (no result: CHOP inh, NR3A LBD binder, EBV gp42 block, WT yeast gro inh)
CC1=Nc2ccccc2/C1=C\c1nc(-c2ccc(C(F)(F)F)cc2)oc1O	NR3A LBD binder 27
Cc1nn(-c2ccc(Cl)cc2)c(Cl)c1/C=N/NC(=O)c1ccc(NS(=O)(=O)c2cccs2)cc1	NR3A LBD binder 13.8 (no result: CHOP inh, EBV gp42 block, WT yeast gro inh)
N/C(Cc1ccc(Cl)cc1)=N\OC(=O)c1cccc2ccccc12	WT yeast gro inh 98
Cc1ccc(OCC(O)Cn2c(NCCc3ccccc3)nc3c2c(=O)[nH]c(=O)n3C)cc1 (stereo not drawn)	NR3A LBD binder 11
O=[N+]([O-])c1ccc2nc(NS(=O)(=O)c3ccccc3[N+](=O)[O-])sc2c1	NR3A LBD binder 14 (no result: CHOP inh, EBV gp42 block, WT yeast gro inh)
COc1cc2c(cc1NC(=O)CN(C)Cc1nc3ccccc3c(=O)[nH]1)oc1ccccc12	CHOP inh 74.5
NS(=O)(=O)c1ccc(N/N=C/c2cn(-c3ccccc3)nc2-c2cccs2)cc1	NR3A LBD binder 34
COc1ccc(/C=C2\CN(Cc3ccccc3)C/C(=C\c3ccc(OC)c(O)c3)C2=O)cc1O	none (no result: CHOP inh, EBV gp42 block, WT yeast gro inh)
CCc1ccc2oc(-c3cc(N)ccc3Cl)nc2c1	none
CCOC(CN=c1nc(N(C)C)ss1)OCC	NR3A LBD binder 22.3 (no result: CHOP inh, EBV gp42 block, WT yeast gro inh)
CC(C)Oc1ccccc1/C=N/Nc1ccccc1[N+](=O)[O-]	CHOP inh 76
O=C(CCl)N1c2ccccc2OCC1c1ccccc1 (stereo not drawn)	CHOP inh 106.0
Cc1ccc(-c2nnn(CC(=O)Nc3cccc4c3CCCC4)n2)o1	CHOP inh 81
NC(=O)c1ccc(NC(=O)COC(=O)c2c3c(nc4ccccc24)/C(=C\c2cccs2)CCC3)cc1	WT yeast gro inh 75.5
CNc1c(C(=O)O)ccc2c1C(=O)c1ccccc1C2=O	none
Cc1ccc2c(c1)c1ccc3c(c1n2C)C(=O)C=CC3=O	CHOP inh 106 (no result: WT yeast gro inh)
O=C(Cc1cccs1)NCc1ccc(F)cc1	none
O=C(N/N=C/c1cccc([N+](=O)[O-])c1)c1cc(-c2ccc3c(c2)OCO3)n[nH]1	NR3A LBD binder 29.2 (no result: WT yeast gro inh)
CSC(=Nc1ccccc1)C(C#N)c1nc2ccccc2[nH]1 (stereo not drawn)	CHOP inh 82.0 (no result: WT yeast gro inh)
Nc1nc(N)c(C=Nc2ccc(Br)cc2)c(Nc2ccc(Br)cc2)n1	NR3A LBD binder 50.7 (no result: WT yeast gro inh)
COc1ccc2c(/C=N/Nc3ccc(C(=O)O)cc3)c[nH]c2c1	none (no result: CHOP inh, EBV gp42 block, WT yeast gro inh)
C/C(=N\Nc1nc(N2CCCCC2)nc(N2CCOCC2)n1)c1cccs1	none
COc1cc(/C=N/NC(=O)Cc2csc(C)n2)ccc1OCC(C)C	none
C/C(=N\Nc1nc(N2CCCCCC2)nc(N2CCCCCC2)n1)c1ccccc1	WT yeast gro inh 65
Cc1cccc(NC(=O)COC(=O)c2ccc(S(=O)(=O)N3CCCCCC3)cc2)c1	none (no result: CHOP inh, EBV gp42 block, WT yeast gro inh)
Cc1ccc(C(=O)N/C(=C\c2cccc([N+](=O)[O-])c2)C(=O)Nc2cccc(C(=O)O)c2)cc1	none (no result: CHOP inh, EBV gp42 block, WT yeast gro inh)
Oc1ccc(/C=N/Nc2ccc(Cl)nn2)c(O)c1O	NR3A LBD binder 22 (no result: CHOP inh, EBV gp42 block, WT yeast gro inh)
CCN(CC)CC(O)COC(c1ccccc1)c1ccccc1 (stereo not drawn)	none (no result: WT yeast gro inh)
CC1=CC2C(C(O)CC3(C)C2CC(C)C32OCOC23COCO3)C2(C)C/C(=C\O)C(=O)C=C12 (stereo not drawn)	none (no result: CHOP inh, EBV gp42 block, WT yeast gro inh)
Cc1ccc(NC(=O)Nc2ccc3c(c2)N(C)C(=O)CS3)cc1C	CHOP inh 73
CCCC(O)(c1ccc(Cl)cc1)C(CN1CCOCC1)c1ccccc1 (stereo not drawn)	CHOP inh 90.0
